ChEMBL document CHEMBL4339251, “Prenylated Bibenzyls from the Chinese Liverwort Radula constricta and Their Mitochondria-Derived Paraptotic Cytotoxic Activities” (J Nat Prod, 2019)
Structures can show the parent of a compound that is named as a salt. Calls of active or inactive are those of the source. The rule behind the calls is not given here.

Assays:
Format in all cases: functional, cell-based
HT-29 = assay: Cytotoxicity in human HT-29 cells assessed as reduction in cell viability incubated for 48 hrs by MTT assay; conditions: HT-29, 48 h
How it was run: (§1)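 MTT viability. U251 and NCI-H1299 were grown in DMEM, the other lines in RPMI 1640, each with 10% FBS, penicillin and streptomycin, at 37 °C in 5% CO2. Cells were seeded in 96-well plates overnight and exposed to a range of concentrations. MTT (5 mg/mL) was added for 4 h, formazan was dissolved in DMSO and absorbance read at 570 nm. Three independent experiments.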

SW-620 = assay: Cytotoxicity in human SW620 cells assessed as reduction in cell viability incubated for 48 hrs by MTT assay; conditions: SW-620, 48 h; how it was run: as §1
MCF7 = assay: Cytotoxicity in human MCF7 cells assessed as reduction in cell viability incubated for 48 hrs by MTT assay; conditions: MCF7, 48 h; how it was run: as §1
KB = assay: Cytotoxicity in human KB cells assessed as reduction in cell viability incubated for 48 hrs by MTT assay; how it was run: as §1
NCI-H1299 = assay: Cytotoxicity in human NCI-H1299 cells assessed as reduction in cell viability incubated for 48 hrs by MTT assay; conditions: NCI-H1299, 48 h; how it was run: as §1
A549 [1] = assay: Cytotoxicity in human A549 cells assessed as reduction in cell viability incubated for 48 hrs by MTT assay; conditions: A549, 48 h; how it was run: as §1
HepG2 = assay: Cytotoxicity in human HepG2 cells assessed as reduction in cell viability incubated for 48 hrs by MTT assay; conditions: HepG2, 48 h
How it was run: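 MTT viability. Cells were seeded in 96-well plates overnight and exposed to a range of concentrations. MTT (5 mg/mL) was added for 4 h, formazan was dissolved in DMSO and absorbance read at 570 nm. Three independent experiments.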

U-251 = assay: Cytotoxicity in human U251 cells assessed as reduction in cell viability incubated for 48 hrs by MTT assay; conditions: U-251, 48 h; how it was run: as §1
SMMC-7721 = assay: Cytotoxicity in human SMMC7721 cells assessed as reduction in cell viability incubated for 48 hrs by MTT assay; conditions: SMMC-7721, 48 h; how it was run: as §1
A549 [2] = assay: Induction of cytoplasmic vacuolization in human A549 cells

O=C1C=Cc2c(O)cc(CCc3ccccc3O)cc2OC1
IC50 (HT-29): > 40 µM
IC50 (SW-620): 13.8 µM
IC50 (MCF7): 33.2 µM
IC50 (KB): > 40 µM
IC50 (NCI-H1299): > 40 µM
IC50 (A549 [1]): > 40 µM
IC50 (HepG2): > 40 µM
IC50 (U-251): 21.7 µM
IC50 (SMMC-7721): 14.7 µM

CC1(C)[C@@H]2c3c(CCc4ccccc4)cc(O)cc3O[C@]3(C)CC[C@H]1[C@H]23
IC50 (HT-29): > 10 µM
IC50 (SW-620): 10.4 µM
IC50 (MCF7): 20 µM
Activity (A549 [2]): Active
IC50 (KB): 16 µM
IC50 (NCI-H1299): 7.5 µM
IC50 (A549 [1]): 9.8 µM
IC50 (HepG2): 13.1 µM
IC50 (U-251): 25.6 µM
IC50 (SMMC-7721): 13.5 µM

CC1=CC(=O)c2c(O)cc(CCc3ccccc3O)cc2OC1
IC50 (HT-29): > 40 µM
IC50 (SW-620): > 40 µM
IC50 (MCF7): > 40 µM
IC50 (KB): > 40 µM
IC50 (NCI-H1299): > 40 µM
IC50 (A549 [1]): > 40 µM
IC50 (HepG2): > 40 µM
IC50 (U-251): > 40 µM
IC50 (SMMC-7721): > 40 µM

C=C(C)C(O)Cc1c(O)cc(CCc2ccccc2)c(C(=O)OC)c1O (racemic)
IC50 (HT-29): 29.6 µM
IC50 (SW-620): 22.2 µM
IC50 (MCF7): 37.9 µM
IC50 (KB): > 40 µM
IC50 (NCI-H1299): > 40 µM
IC50 (A549 [1]): 36.6 µM
IC50 (HepG2): 34.9 µM
IC50 (U-251): 8.7 µM
IC50 (SMMC-7721): 9 µM

C=C(C)[C@H]1CC[C@@]2(C)Oc3cc(O)cc(CCc4ccccc4)c3[C@@H]1[C@H]2O
IC50 (HT-29): 35.3 µM
IC50 (SW-620): 21.3 µM
IC50 (MCF7): 37 µM
IC50 (KB): 38 µM
IC50 (NCI-H1299): > 40 µM
IC50 (A549 [1]): 28 µM
IC50 (HepG2): 31.6 µM
IC50 (U-251): 14.6 µM
IC50 (SMMC-7721): 28.4 µM

CC(C)(O)[C@H]1CC[C@@]2(C)Oc3cc(O)cc(CCc4ccccc4)c3[C@@H]1[C@H]2O
IC50 (HT-29): > 40 µM
IC50 (SW-620): > 40 µM
IC50 (MCF7): > 40 µM
IC50 (KB): > 40 µM
IC50 (NCI-H1299): > 40 µM
IC50 (A549 [1]): > 40 µM
IC50 (HepG2): > 40 µM
IC50 (U-251): > 40 µM
IC50 (SMMC-7721): > 40 µM

CC(C)=CCC/C(C)=C/Cc1c(O)cc(O)cc1CCc1ccccc1
IC50 (HT-29): > 40 µM
IC50 (SW-620): 25.6 µM
IC50 (MCF7): > 40 µM
IC50 (KB): 25.7 µM
IC50 (NCI-H1299): > 40 µM
IC50 (A549 [1]): > 40 µM
IC50 (HepG2): 36 µM
IC50 (U-251): 9.3 µM
IC50 (SMMC-7721): 24.5 µM

COC(=O)c1c(CCc2ccccc2)cc2c(c1O)CC(O)C(C)(C)O2 (racemic)
IC50 (HT-29): > 40 µM
IC50 (SW-620): > 40 µM
IC50 (MCF7): > 40 µM
IC50 (KB): > 40 µM
IC50 (NCI-H1299): > 40 µM
IC50 (A549 [1]): > 40 µM
IC50 (HepG2): > 40 µM
IC50 (U-251): > 40 µM
IC50 (SMMC-7721): > 40 µM

COC(=O)c1c(CCc2ccccc2)cc(O)c2c1OC(C)(C)C(O)C2 (racemic)
IC50 (HT-29): > 40 µM
IC50 (SW-620): > 40 µM
IC50 (MCF7): > 40 µM
IC50 (KB): > 40 µM
IC50 (NCI-H1299): > 40 µM
IC50 (A549 [1]): > 40 µM
IC50 (HepG2): > 40 µM
IC50 (U-251): > 40 µM
IC50 (SMMC-7721): > 40 µM

CC1=CCc2c(O)cc(CCc3ccccc3)cc2OC1
IC50 (HT-29): > 40 µM
IC50 (SW-620): > 40 µM
IC50 (MCF7): > 40 µM
IC50 (KB): > 40 µM
IC50 (NCI-H1299): > 40 µM
IC50 (A549 [1]): > 40 µM
IC50 (HepG2): > 40 µM
IC50 (U-251): > 40 µM
IC50 (SMMC-7721): > 40 µM

COc1cccc2c1C(=O)c1c(O)c3c(c(O)c1C2=O)C[C@@](O)(C(=O)CO)C[C@@H]3O[C@H]1C[C@H](N)[C@H](O)[C@H](C)O1 [DOXORUBICIN HYDROCHLORIDE]
IC50 (HT-29): 3.8 µM
IC50 (SW-620): 1.2 µM
IC50 (KB): 3.2 µM
IC50 (NCI-H1299): 0.8 µM
IC50 (U-251): 2.9 µM
IC50 (SMMC-7721): 0.8 µM

CC1=CCc2c(O)cc(CCc3ccccc3O)cc2OC1
IC50 (HT-29): 24.3 µM
IC50 (SW-620): > 40 µM
IC50 (MCF7): > 40 µM
Activity (A549 [2]): Active
IC50 (KB): > 40 µM
IC50 (NCI-H1299): > 40 µM
IC50 (A549 [1]): 28.9 µM
IC50 (HepG2): 28.2 µM
IC50 (U-251): 38.6 µM
IC50 (SMMC-7721): 40 µM

C=C(C)[C@@H](O)CC/C(C)=C/Cc1c(O)cc(O)cc1CCc1ccccc1
IC50 (HT-29): 29 µM
IC50 (SW-620): 19.7 µM
IC50 (MCF7): 28.9 µM
Activity (A549 [2]): Active
IC50 (KB): 17.2 µM
IC50 (NCI-H1299): > 40 µM
IC50 (A549 [1]): 25.5 µM
IC50 (HepG2): 22.2 µM
IC50 (U-251): > 40 µM
IC50 (SMMC-7721): 29.5 µM

C=C(CCC=C(C)C)[C@H](O)Cc1c(O)cc(O)cc1CCc1ccccc1
IC50 (HT-29): 19.8 µM
IC50 (SW-620): 15.2 µM
IC50 (MCF7): 18.7 µM
IC50 (KB): 16.8 µM
IC50 (NCI-H1299): > 40 µM
IC50 (A549 [1]): 26 µM
IC50 (HepG2): 20.4 µM
IC50 (U-251): 9.1 µM
IC50 (SMMC-7721): 15.8 µM

COc1cc(CCc2ccccc2)c2c(c1)OC(C)(C)CC2
IC50 (HT-29): > 40 µM
IC50 (SW-620): > 40 µM
IC50 (MCF7): > 40 µM
IC50 (KB): > 40 µM
IC50 (NCI-H1299): > 40 µM
IC50 (A549 [1]): > 40 µM
IC50 (HepG2): > 40 µM
IC50 (U-251): 26.1 µM
IC50 (SMMC-7721): > 40 µM

COC(=O)c1c(CCc2ccccc2)cc2c(c1O)CC(C(C)(C)O)O2 (racemic)
IC50 (HT-29): > 40 µM
IC50 (SW-620): > 40 µM
IC50 (MCF7): > 40 µM
IC50 (KB): > 40 µM
IC50 (NCI-H1299): > 40 µM
IC50 (A549 [1]): > 40 µM
IC50 (HepG2): > 40 µM
IC50 (U-251): > 40 µM
IC50 (SMMC-7721): > 40 µM

CC(C)=CCCC1(C)Oc2cc(O)cc(CCc3ccccc3)c2CC1O (racemic)
IC50 (HT-29): > 40 µM
IC50 (SW-620): > 40 µM
IC50 (MCF7): > 40 µM
IC50 (KB): > 40 µM
IC50 (NCI-H1299): > 40 µM
IC50 (A549 [1]): > 40 µM
IC50 (HepG2): > 40 µM
IC50 (U-251): > 40 µM
IC50 (SMMC-7721): > 40 µM

CC(C)=CCC[C@@]1(C)C=Cc2c(CCc3ccccc3)cc(O)cc2O1
IC50 (HT-29): > 40 µM
IC50 (SW-620): 18.5 µM
IC50 (MCF7): > 40 µM
IC50 (KB): 28.1 µM
IC50 (NCI-H1299): > 40 µM
IC50 (A549 [1]): > 40 µM
IC50 (HepG2): 35 µM
IC50 (U-251): 8.9 µM
IC50 (SMMC-7721): 24.8 µM

CC1(C)CCc2c(CCc3ccccc3)cc(O)cc2O1
IC50 (HT-29): > 40 µM
IC50 (SW-620): > 40 µM
IC50 (MCF7): > 40 µM
Activity (A549 [2]): Active
IC50 (KB): > 40 µM
IC50 (NCI-H1299): > 40 µM
IC50 (A549 [1]): > 40 µM
IC50 (HepG2): > 40 µM
IC50 (U-251): > 40 µM
IC50 (SMMC-7721): > 40 µM

CC(C)=CCCC(C)(O)CCc1c(O)cc(O)cc1CCc1ccccc1 (racemic)
IC50 (HT-29): > 40 µM
IC50 (SW-620): > 40 µM
IC50 (MCF7): > 40 µM
IC50 (KB): 29.6 µM
IC50 (NCI-H1299): > 40 µM
IC50 (A549 [1]): > 40 µM
IC50 (HepG2): > 40 µM
IC50 (U-251): 36.7 µM
IC50 (SMMC-7721): 38.7 µM
